This is an account of results in article PMC6733178 (ACS Omega, 2019).

Converted amounts (≈) assume the structure as drawn. Some results are limits rather than exact numbers.

Assay [1] concerns tested Gram-positive strains (S. aureus incl. MRSA, S. epidermidis, B. subtilis). Briefly: MIC summarised in the text over the tested Gram-positive strains. It counts as cell-based.
The subject of assay [2] is S. aureus ATCC 700699 (Sa99). Put plainly: MIC, broth microdilution with resazurin. Particulars: for MIC: Staphylococcus aureus, ATCC700699, read-out: MIC Values Sa99. In kind it is cell-based, Staphylococcus aureus. The procedure, abridged: (§1)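 CLSI broth microdilution. Strains were grown overnight at 35 °C on TSA or TSA with 5% sheep blood. Colonies were suspended in 0.9% saline to 0.5 McFarland, then diluted 1:100 in Mueller Hinton broth (about 1 × 10^6 CFU/mL). Test compound (2 mg/mL DMSO stock) was serially diluted 1:2 from 50 µg/mL final. Resazurin was added at 8 µg/mL final, and plates were incubated 35 °C for 20–24 h and read visually. MIC is the lowest concentration without the resazurin colour change. Each plate carried untreated, DMSO and antibiotic controls.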
(In general: In broth dilution the organism is exposed to a series of concentrations in liquid medium.)

The subject of assay [3] is S. aureus ATCC 33592 (Sa92). Put plainly: MIC, broth microdilution with resazurin. In kind it is cell-based, Staphylococcus aureus. Conditions: Staphylococcus aureus, ATCC33592, read-out: MIC Values Sa92. The procedure, abridged:
as §1

The subject of assay [4] is S. aureus ATCC 33591 (Sa91). Put plainly: MIC, broth microdilution with resazurin. In kind it is cell-based, Staphylococcus aureus. Particulars: Staphylococcus aureus, ATCC33591, read-out: MIC Values Sa91. The procedure, abridged:
as §1

Assay [5] deals with S. aureus BAA-2312 (Sa12). Put plainly: MIC, broth microdilution with resazurin. Particulars: Staphylococcus aureus, BAA2312, read-out: MIC Values Sa12. It counts as cell-based, Staphylococcus aureus. The procedure, abridged:
as §1

Assay [6] deals with S. epidermidis 700296 (Se). Briefly: MIC, broth microdilution with resazurin. Particulars: Staphylococcus epidermidis, read-out: MIC Values Se. In kind it is cell-based.
The subject of assay [7] is S. aureus ATCC 25923 (Sa). Briefly: MIC, broth microdilution with resazurin. It counts as cell-based, Staphylococcus aureus. Conditions: Staphylococcus aureus, ATCC25923, read-out: MIC Values Sa. The procedure, abridged:
as §1

Assay [8] deals with A. baumannii ATCC 747 (Ab47). Briefly: MIC, broth microdilution with resazurin. Conditions: Acinetobacter baumannii, ATCC747, read-out: MIC Ab47. It counts as cell-based, Acinetobacter baumannii. The method in brief: as §1
For assay [9], the system named is A. baumannii ATCC 19606 (Type Strain, AB06). Put plainly: MIC, broth microdilution with resazurin. It counts as cell-based, Acinetobacter baumannii. Conditions: Acinetobacter baumannii, ATCC19606, read-out: MIC Ab06. The procedure, abridged: as §1

For the molecule “4-[4-[(2-Benzyl-2-phenyl-hydrazino)methyl]-3-(4-fluorophenyl)pyrazol-1-yl]benzoic Acid [Compound 24]”, in assay [1], the “activity against the tested strains (in words)” value (“activity” for short) is on record as “failed to show any significant activity”.

Take `O=Cc1cn(-c2ccc(C(=O)O)cc2)nc1-c1cccc(F)c1` [3a, 4-[3-(3-Fluorophenyl)-4-formyl-pyrazol-1-yl]benzoic Acid]: in [2] (antibiotic-resistant strain, NA = No Activity), the “MIC Values Sa99” value is listed as “did not show any activity”.

A word on the MIC: it is the lowest concentration found to suppress growth. Take `CN(/N=C/c1cn(-c2ccc(C(=O)O)cc2)nc1-c1cccc(F)c1)c1ccccc1` [Compound 4, 4-{3-(3-Fluorophenyl)-4-[(E)-(2-methyl-2-phenylhydrazinylidene)methyl]-1H-pyrazol-1-yl}benzoic Acid]: the “activity” value in assay [1] was “moderate growth inhibition”. Moreover, the MIC was 25 µg/mL (≈ 60.3 µM) in [2]; 12.5 µg/mL (≈ 30.2 µM) in assay [3]; 25 µg/mL (≈ 60.3 µM) in assay [4]; 25 µg/mL (≈ 60.3 µM) in assay [5]; 12.5 µg/mL (≈ 30.2 µM) in assay [6]; 12.5 µg/mL (≈ 30.2 µM) in [7].

Consider `O=C(O)c1ccc(-n2cc(/C=N/N(Cc3ccccc3)c3ccccc3)c(-c3cccc(F)c3)n2)cc1` [Compound 6, 4-[4-[(E)-[Benzyl(phenyl)hydrazono]methyl]-3-(3-fluorophenyl)pyrazol-1-yl]benzoic Acid], for which the MIC in assay [2], in assay [3], in assay [4], in [5], in [6] and in [7] was 1.56 µg/mL (≈ 3.18 µM) in each case.

Regarding `O=C(O)c1ccc(-n2cc(/C=N/Nc3cc(F)ccc3F)c(-c3cccc(F)c3)n2)cc1` [Compound 11, 4-[4-[(E)-[(2,5-Difluorophenyl)hydrazono]methyl]-3-(3-fluorophenyl)pyrazol-1-yl]benzoic Acid], the MIC in [2] amounted to 6.25 µg/mL (≈ 14.3 µM); in assay [3], 3.12 µg/mL (≈ 7.16 µM); in assay [4] it was 12.5 µg/mL (≈ 28.6 µM); in assay [5], 12.5 µg/mL (≈ 28.6 µM); in assay [6] it was 12.5 µg/mL (≈ 28.6 µM); in [7] it was 12.5 µg/mL (≈ 28.6 µM).

Regarding `O=C(O)c1ccc(-n2cc(/C=N/Nc3cccc(Cl)c3F)c(-c3cccc(F)c3)n2)cc1` [Compound 13, 4-[4-[(E)-[(3-Chloro-2-fluorophenyl)hydrazono]methyl]-3-(3-fluorophenyl)pyrazol-1-yl]benzoic Acid], the “MIC value as low as” value in assay [1] (lowest MIC over the tested Gram-positive / MRSA strains) is 0.78 µg/mL (≈ 1.72 µM). Besides, the minimum inhibitory concentration (MIC) turned out to be 3.12 µg/mL (≈ 6.9 µM) in [2]; 0.78 µg/mL (≈ 1.72 µM) in [3]; 6.25 µg/mL (≈ 13.8 µM) in [4]; 12.5 µg/mL (≈ 27.6 µM) in assay [5]; 6.25 µg/mL (≈ 13.8 µM) in assay [6]; 3.12 µg/mL (≈ 6.9 µM) in assay [7].

`O=C(O)c1ccc(-n2cc(/C=N/Nc3c(F)c(F)cc(F)c3F)c(-c3cccc(F)c3)n2)cc1` [Compound 14, 4-[3-(3-Fluorophenyl)-4-[(E)-[(2,3,5,6-tetrafluorophenyl)hydrazono]methyl]pyrazol-1-yl]benzoic Acid]: the “activity” value in assay [1] is reported as “moderate activity”. Further, the MIC in [2] came to 6.25 µg/mL (≈ 13.2 µM); in [3], 6.25 µg/mL (≈ 13.2 µM); in [4] it was 12.5 µg/mL (≈ 26.5 µM); in assay [5], 12.5 µg/mL (≈ 26.5 µM); in [6], 25 µg/mL (≈ 52.9 µM); in assay [7] it was 12.5 µg/mL (≈ 26.5 µM).

`O=C(O)c1ccc(-n2cc(/C=N/Nc3c(F)c(F)c(F)c(F)c3F)c(-c3cccc(F)c3)n2)cc1` [Compound 15, 4-[3-(3-Fluorophenyl)-4-[(E)-[(2,3,4,5,6-pentafluorophenyl)hydrazono]methyl]pyrazol-1-yl]benzoic Acid]: the “activity” value in [1] is recorded as “moderate activity”. In addition, the MIC is 6.25 µg/mL (≈ 12.7 µM) in [2]; 3.12 µg/mL (≈ 6.37 µM) in [3]; 12.5 µg/mL (≈ 25.5 µM) in [4]; 12.5 µg/mL (≈ 25.5 µM) in assay [5]; 25 µg/mL (≈ 51 µM) in [6]; 12.5 µg/mL (≈ 25.5 µM) in [7].

Turning to `O=C(O)c1ccc(-n2cc(/C=N/Nc3ccc(C(F)(F)F)cc3)c(-c3cccc(F)c3)n2)cc1` [Compound 16, 4-[3-(3-Fluorophenyl)-4-[(E)-[[4-(trifluoromethyl)phenyl]hydrazono]methyl]pyrazol-1-yl]benzoic Acid], the “activity” value in assay [1] is “moderate activity”. For the same molecule, the MIC in assay [2] turned out to be 6.25 µg/mL (≈ 13.3 µM); in [3], 6.25 µg/mL (≈ 13.3 µM); in assay [4], 6.25 µg/mL (≈ 13.3 µM); in assay [5], 12.5 µg/mL (≈ 26.7 µM); in assay [6], 12.5 µg/mL (≈ 26.7 µM); in assay [7], 12.5 µg/mL (≈ 26.7 µM).

Take `O=C(O)c1ccc(N/N=C/c2cn(-c3ccc(C(=O)O)cc3)nc2-c2cccc(F)c2)cc1` [Compound 18, 4-[(2E)-2-[[1-(4-Carboxyphenyl)-3-(3-fluorophenyl)pyrazol-4-yl]methylene]hydrazino]benzoic Acid]: the “activity” value in assay [1] was “completely ceased the activity”.

With `O=C(O)c1ccc(-n2cc(/C=N/n3cnnc3)c(-c3cccc(F)c3)n2)cc1` [Compound 19, 4-[3-(3-Fluorophenyl)-4-[(E)-1,2,4-triazol-4-yliminomethyl]pyrazol-1-yl]benzoic Acid], in assay [1], the “activity” value is reported as “completely ceased the activity”.

For the molecule `O=C(O)c1ccc(-n2cc(/C=N/Nc3ccccn3)c(-c3cccc(F)c3)n2)cc1` [Compound 20, 4-[3-(3-Fluorophenyl)-4-{(E)-[2-(pyridin-2-yl)hydrazinylidene]methyl}-1H-pyrazol-1-yl]benzoic Acid], the “activity” value in assay [1] was “completely ceased the activity”.

Take `O=C(O)c1ccc(-n2cc(/C=N/N(Cc3ccccc3)Cc3ccccc3)c(-c3ccc(F)cc3)n2)cc1` [Compound 25, 4-[4-[(E)-(Dibenzylhydrazono)methyl]-3-(4-fluorophenyl)pyrazol-1-yl]benzoic Acid]: the MIC was 6.25 µg/mL (≈ 12.4 µM) in [2] and 3.12 µg/mL (≈ 6.19 µM) in assay [3].

In the case of `O=C(O)c1ccc(-n2cc(/C=N/Nc3ccc(F)cc3)c(-c3ccc(F)cc3)n2)cc1` [Compound 26, 4-[3-(4-Fluorophenyl)-4-[(E)-[(4-fluorophenyl)hydrazono]methyl]pyrazol-1-yl]benzoic Acid], the “activity” value in [1] is on record as “moderate activity”. Moreover, the MIC is 12.5 µg/mL (≈ 29.9 µM) in [2]; 12.5 µg/mL (≈ 29.9 µM) in [3]; over 25 µg/mL in assay [8]; 12.5 µg/mL (≈ 29.9 µM) in [9]; 25 µg/mL (≈ 59.8 µM) in assay [4]; 25 µg/mL (≈ 59.8 µM) in assay [5]. Moreover, the MIC came to 25 µg/mL (≈ 59.8 µM) in [6] and 12.5 µg/mL (≈ 29.9 µM) in assay [7].

As for `O=C(O)c1ccc(-n2cc(/C=N/Nc3cccc(Br)c3)c(-c3ccc(F)cc3)n2)cc1` [Compound 27, 4-[4-[(E)-[(3-Bromophenyl)hydrazono]methyl]-3-(4-fluorophenyl)pyrazol-1-yl]benzoic Acid], the “activity” value in assay [1] is reported as “moderate activity”. Besides, the MIC in [2] stood at 6.25 µg/mL (≈ 13 µM); in assay [3] it was 3.12 µg/mL (≈ 6.52 µM); in assay [8], 25 µg/mL (≈ 52.2 µM); in assay [9], 6.25 µg/mL (≈ 13 µM); in assay [4] it was 12.5 µg/mL (≈ 26.1 µM); in [5], 12.5 µg/mL (≈ 26.1 µM). For the same molecule, the MIC in assay [6] turned out to be 25 µg/mL (≈ 52.2 µM); in assay [7], 12.5 µg/mL (≈ 26.1 µM).

Consider `O=C(O)c1ccc(-n2cc(/C=N/Nc3cc(F)ccc3F)c(-c3ccc(F)cc3)n2)cc1` [Compound 28, 4-[4-[(E)-[(2,5-Difluorophenyl)hydrazono]methyl]-3-(4-fluorophenyl)pyrazol-1-yl]benzoic Acid], for which the “activity” value in assay [1] is given as “moderate activity”. Further, the MIC in assay [2] is 6.25 µg/mL (≈ 14.3 µM); in [3] it was 6.25 µg/mL (≈ 14.3 µM); in [4] it was 25 µg/mL (≈ 57.3 µM); in assay [5], 12.5 µg/mL (≈ 28.6 µM); in [6], 12.5 µg/mL (≈ 28.6 µM); in assay [7], 12.5 µg/mL (≈ 28.6 µM).

Regarding `O=C(O)c1ccc(-n2cc(/C=N/Nc3cccc(Cl)c3F)c(-c3ccc(F)cc3)n2)cc1` [Compound 29, 4-[4-[(E)-[(3-Chloro-2-fluorophenyl)hydrazono]methyl]-3-(4-fluorophenyl)pyrazol-1-yl]benzoic Acid], the MIC stood at 1.56 µg/mL (≈ 3.44 µM) in assay [2]; 1.56 µg/mL (≈ 3.44 µM) in assay [3]; 12.5 µg/mL (≈ 27.6 µM) in [4]; 3.12 µg/mL (≈ 6.9 µM) in assay [5]; 12.5 µg/mL (≈ 27.6 µM) in assay [6]; 6.25 µg/mL (≈ 13.8 µM) in assay [7].

In the case of `N#Cc1ccc(N/N=C/c2cn(-c3ccc(C(=O)O)cc3)nc2-c2ccc(F)cc2)cc1` [Compound 30, 4-[4-[(E)-[(4-Cyanophenyl)hydrazono]methyl]-3-(4-fluorophenyl)pyrazol-1-yl]benzoic Acid], the “activity” value in [1] is “moderate activity”. The MIC in [2] was found to be 6.25 µg/mL (≈ 14.7 µM); in assay [3] it was 12.5 µg/mL (≈ 29.4 µM); in assay [8], 12.5 µg/mL (≈ 29.4 µM); in assay [9], 12.5 µg/mL (≈ 29.4 µM); in [7], 12.5 µg/mL (≈ 29.4 µM).

As for `O=C(O)c1ccc(-n2cc(/C=N/Nc3ccc([N+](=O)[O-])cc3)c(-c3ccc(F)cc3)n2)cc1` [Compound 31, 4-[3-(4-Fluorophenyl)-4-{(E)-[2-(4-nitrophenyl)hydrazinylidene]methyl}-1H-pyrazol-1-yl]benzoic Acid], the “activity” value in assay [1] is “no activity”.
